T cruzi inh = inhibitors of intracellular T. cruzi growth, primary screen, luminescence, NIH3T3 host cells. T. cruzi beta-gal in NIH3T3, 90 h. inhibition, % (no concentration beside the values). 1.4% of 300,000 active. AID 1885, 2009;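 active means mean inhibition across valid replicates above about 55%, limit read from the data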;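 further: signal also drops with host cell toxicity which is not excluded here; 0% = plate median of DMSO wells and 100% = zero luminescence signal; higher percent means less beta-gal luminescence so fewer parasites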
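System – NIH/3T3 host cells with β-galactosidase reporter T. cruzi · Doses – single 50 nL compound addition per well in DMSO · Reagent – 5000 T. cruzi trypomastigotes/well · Medium – Low-serum DMEM with 2% FBS · Timing – ≥90 h infection period, 3 h prior cell attachment · Evaluation – parasite load inhibition, % · Technique – GalScreen luminescence, 60 min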
HDAC3 inhib = HDAC3 deacetylase inhibitors, primary screen, biochemical, fluorescence, cell-free homogeneous | Histone deacetylase 3 (Homo sapiens), O15379 | recombinant HDAC3, fluorogenic peptide/trypsin coupled | inhibition, % at 8.3 µM | 0.15% of 320,000 active; in the data active means inhibition above about 26%, passing the limit was not always enough
Target sequence (O15379 whole entry, looked up): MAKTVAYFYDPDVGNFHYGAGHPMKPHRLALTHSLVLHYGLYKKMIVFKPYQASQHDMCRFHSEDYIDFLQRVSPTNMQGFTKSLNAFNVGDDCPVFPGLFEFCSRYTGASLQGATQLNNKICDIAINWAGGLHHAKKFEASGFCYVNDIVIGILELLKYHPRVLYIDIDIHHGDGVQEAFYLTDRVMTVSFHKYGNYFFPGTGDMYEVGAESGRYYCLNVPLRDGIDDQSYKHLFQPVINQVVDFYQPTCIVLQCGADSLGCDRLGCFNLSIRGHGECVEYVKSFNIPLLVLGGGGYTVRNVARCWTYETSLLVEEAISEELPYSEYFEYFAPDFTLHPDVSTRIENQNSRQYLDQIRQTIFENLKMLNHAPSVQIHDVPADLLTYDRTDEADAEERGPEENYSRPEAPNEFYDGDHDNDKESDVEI
Efflux pump inh = inhibitors of Candida efflux pumps in yeast, primary screen, S. cerevisiae, Nile Red, multiplex; S. cerevisiae Candida pump triplex; 0.44% of 330,000 active; inhibition, % at 10 µM;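 active means plate passing quality check with inhibition over a set limit, or well fluorescence over plate mean plus 4 SD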;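 further: Nile Red retained in pooled yeast measured as flow cytometry median fluorescence; 0% = buffer negative control and 100% = Enniatin B positive control; higher means more Nile Red kept so more efflux inhibition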
PolyA inhibitor = polyadenylation inhibitors in yeast reporter cells, primary screen, luminescence, S. cerevisiae | activity score, % at 12 µM | AID 1875, 2009 | S. cerevisiae SKY197-pL101 polyadenylation reporter, beta-gal luminescence; efflux-impaired pdr1/pdr3 knockout yeast; score 100 = 6 SD above DMSO | 0.02% of 300,000 active;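 active means lowest replicate activity score at least 50, where 100 means six control SD above control mean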;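 further: yeast exposed to compound for 9 h at 30 °C; higher score means more reporter readthrough which indicates perturbed polyadenylation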
AI-2 QS mod = Vibrio harveyi AI-2 quorum sensing modulators, primary screen, JMH597 strain, luminescence/OD600 ratio. activity change, % at 7.5 µM. AID 2094, 2009. Vibrio harveyi JMH597 AI-2 luminescence/OD600 ratio, 9 h; hits give low values; strain lacks LuxN and CqsS sensors; 0 = neutral-control median. 0.4% of 300,000 active; in the data active means activity change below about -75%, passing the limit was not always enough;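 further: luminescence divided by OD600 gain over 9 h not by final OD600 alone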
The depositor's hits bear a star; nt = no result shown. Hits are enriched below; roughly 2.2% of the tested compounds scored in any of these assays.

SMILES	T cruzi inh	HDAC3 inhib	Efflux pump inh	PolyA inhibitor	AI-2 QS mod
Fc1ccccc1C1c2[nH]c3ccccc3c2CCN1Cc1cccn1-c1ncccn1 (stereo not drawn)	77*	0	0	-4	11
COCc1cc(C)nc(SCC[N+](C)(C)CC(=O)c2ccccc2)c1C#N	-1	-11	0	9	38
N/C(=N\OC(=O)N1c2ccccc2Sc2ccccc21)c1ccccc1	82*	5	0	-31	14
Cc1cc(C)c(C#N)c(SCC(=O)Nc2nnc(-c3ccccc3)s2)n1	55*	0	0	6	6
CCN(CC)CCN(C(=O)CCS(=O)(=O)c1ccccc1)c1nc2cc(C)cc(C)c2s1	72*	13	-2	3	9
CC(=O)Nc1ccc(/C=N/NC(=O)CNC(=O)c2ccccc2)cc1	-2	5	0	-7	8
O=C(CCNC(=O)C1CCN(S(=O)(=O)c2ccc(F)cc2)CC1)NC1CC1	8	4	0	11	10
CCc1ccc(-n2nnnc2SCC(=O)Nc2ccc(NC(C)=O)cc2)cc1	55*	-4	0	5	9
Cc1ccc2nc(-c3ccccn3)c(Nc3ccccc3C)n2c1	62*	nt	0	-1	36
CN1CCN(C(CNC(=O)c2ccc(Br)o2)c2ccc(F)cc2)CC1 (stereo not drawn)	62*	7	0	4	-10
O=C(NC(=S)NNC(=O)c1cccs1)c1ccc(Br)o1	-8	6	0	-15	-88*
CC1CN(CCc2ccccc2)c2nc3c(c(=O)n(C)c(=O)n3C)n2C1 (stereo not drawn)	-9	-1	0	-9	19
CC/C(=N\N=C1\SC(C)C(=O)N1Cc1ccco1)c1ccccc1 (stereo not drawn)	-2	-1	0	-22	2
Cc1ccc(-c2cc3cccc[n+]3cc2-c2ccc(C)cc2)cc1	60*	-15	0	-1	24
Cc1ccccc1C(=O)N/N=C/c1ccc([N+](=O)[O-])s1	50	-1	0	-19	-76*
Cc1[nH]c2ccc(F)cc2c1CCN(Cc1cccnc1)C(=S)Nc1ccccc1	60*	-7	0	12	90
NC1CCN(c2c(F)cc3c(=O)c(C(=O)O)cn(C4CC4)c3c2Cl)C1 (stereo not drawn)	-11	2	0	10	-88*
COc1cc(N2C(=O)C=CC2=O)c(OC)cc1Cl	16	1	0	-5	-92*
CCOC(=O)C1CCN(C(=O)COC(=O)/C=C/c2cccc(OC)c2OC)CC1	nt	0	0	nt	nt
CC1CN(S(=O)(=O)c2cccc(C(=O)N(Cc3nnc(-c4ccccc4Cl)o3)C3CC3)c2)CC(C)O1 (stereo not drawn)	19	2	0	20	5
C/C(=N/NS(=O)(=O)c1ccc(Cl)cc1)c1cccc(NC(=O)c2ccc(Cl)cc2Cl)c1	nt	-1	0	8	-6
O=C(CCl)c1ccc2c(c1)CCN2C(=O)C1CCCCC1	90*	3	0	-26	13
CCOc1ccc2[nH]c(=O)c(CN(Cc3cccs3)Cc3nnnn3C(C)(C)CC)cc2c1	58*	11	0	12	35
N#Cc1c(Cc2cccc3ccccc23)nn(CCO)c1N	-10	8	0	-6	1
COc1ccc(OC)c(NC(=O)c2ccc(-c3cccs3)cc2)c1	10	3	0	-1	10
SMILES	T cruzi inh	HDAC3 inhib	Efflux pump inh	PolyA inhibitor	AI-2 QS mod
CCNS(=O)(=O)c1ccc(OC)c(C)c1	6	-7	0	7	14
COc1ccc(CNc2ncnc3sccc23)cc1	-31	2	0	114*	-11
CC(C)c1ccc(NC(=O)c2ccc(NC3=NC4CS(=O)(=O)CC4S3)cc2)cc1 (stereo not drawn)	-4	-5	0	9	17
O=C(OCCNc1nc(-c2ccccc2)nc2ccccc12)c1cccnc1	47	4	0	7	-2
Cc1ccc(/C=N\NC(=O)c2ccc(Cn3cc(Br)c([N+](=O)[O-])n3)o2)o1	74*	-5	0	17	15
N#CCc1c(C#N)c(N)nc(Nc2ccccc2)c1C#N	5	4	0	-3	18
O=C1N=c2ccccc2=C1c1c(O)n(-c2cccc(F)c2)[nH]c1=O	-9	-14	0	-1	34
Cc1nn(-c2ccccc2)c(N2CCCC2)c1/C=N/NC(=O)c1cc(-c2ccccc2)nc2ccccc12	63*	8	1	-17	18
O=C(CN1C(=O)COc2ccccc21)N(Cc1cccnc1)Cc1cccc(F)c1	71*	4	0	-15	23
C=CCc1cccc(/C=N/NC(=O)CNc2ccccc2OC)c1O	65*	-1	0	3	10
Cc1[nH]n(-c2ccc([N+](=O)[O-])cc2)c(=O)c1C=NCCN1CCN(C(=O)c2ccc(F)cc2)CC1	6	7	0	-7	7
CCCCOC(=O)C[N+](C)(C)CCOC1CC2CCC1(C)C2(C)C (stereo not drawn)	50	-1	0	-2	6
CC(NC(=O)c1ccc(S(=O)(=O)Nc2ccccc2Cl)cc1)c1ccncc1 (stereo not drawn)	nt	-8	0	nt	nt
O=C(CCC1CCCN(C2C3CC4CC(C3)CC2C4)C1)NCc1ccc(F)c(F)c1 (stereo not drawn)	12	-3	0	4	-16
Cc1ccc(-c2cc(C(F)F)n3ncc(C(=O)N4CCc5ccccc5C4)c3n2)cc1	58*	nt	0	-21	26
CC(C)C(=O)NC(=S)Nc1ccccc1N1CCN(C(=O)c2ccc(Cl)cc2)CC1	64*	10	0	1	9
CNS(=O)(=O)c1cccc(C(=O)NCC(c2cccs2)N2CCOCC2)c1 (stereo not drawn)	-6	3	0	-17	nt
CNc1cc(C(F)(F)F)nc(-c2ccccn2)n1	-20	-2	0	13	14
COCCCNCCCOc1ccc(Cl)cc1Br	47	-9	0	5	5
Nc1nonc1-n1nnc(C(=O)N/N=C/c2ccccc2Cl)c1CSc1ccccc1	12	11	0	-11	26
CCN(CC)CCn1c(NC(=O)c2ccc(C)cc2)nc2ccccc21	32	1	0	-7	-3
